Screens (PubChem)
Wee1 stabilizer: human Wee1 degradation inhibition, primary screen; P30291; HeLa Luc-Wee1K328M stability, luciferase luminescence; 100% = proteasome inhibitor MG132 effect; reporter increase, % at 5 µM; 1.2% of 220,000 active;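 active = activation above the mean of all tested compounds plus 3 SD, set per screening run, cut at about 8.8% in these data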;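 also: cells exposed to compound for 20 h before luminescence read; 0% = DMSO alone and 100% = MG132 at 30 µM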
TNF death inh: inhibitors of TNF-alpha induced necroptosis in Jurkat FADD-/- cells | Jurkat FADD-/- TNF necroptosis rescue, ATP luminescence, 24 h; 0 = TNF only, 100 = no-TNF cells | 0.068% of 220,000 active | activation (protection from cell death), % at 10 µM;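 active = activation, meaning protection from cell death, of at least 50% relative to plate controls; inactive = activation below 50%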;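 also: necroptosis triggered by 40 ng/mL TNF-alpha added together with compound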
p97 ATPase inh: inhibitors of human p97 ATPase. AID 1481. inhibition, % at 8 µM. 0.42% of 220,000 active. recombinant p97 ATPase, Kinase-Glo ATP luminescence, 3 h; in the data active = inhibition above about 15%;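 also: 0% = DMSO vehicle and 100% = wells lacking enzyme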
Target sequence (P55072 whole entry, looked up): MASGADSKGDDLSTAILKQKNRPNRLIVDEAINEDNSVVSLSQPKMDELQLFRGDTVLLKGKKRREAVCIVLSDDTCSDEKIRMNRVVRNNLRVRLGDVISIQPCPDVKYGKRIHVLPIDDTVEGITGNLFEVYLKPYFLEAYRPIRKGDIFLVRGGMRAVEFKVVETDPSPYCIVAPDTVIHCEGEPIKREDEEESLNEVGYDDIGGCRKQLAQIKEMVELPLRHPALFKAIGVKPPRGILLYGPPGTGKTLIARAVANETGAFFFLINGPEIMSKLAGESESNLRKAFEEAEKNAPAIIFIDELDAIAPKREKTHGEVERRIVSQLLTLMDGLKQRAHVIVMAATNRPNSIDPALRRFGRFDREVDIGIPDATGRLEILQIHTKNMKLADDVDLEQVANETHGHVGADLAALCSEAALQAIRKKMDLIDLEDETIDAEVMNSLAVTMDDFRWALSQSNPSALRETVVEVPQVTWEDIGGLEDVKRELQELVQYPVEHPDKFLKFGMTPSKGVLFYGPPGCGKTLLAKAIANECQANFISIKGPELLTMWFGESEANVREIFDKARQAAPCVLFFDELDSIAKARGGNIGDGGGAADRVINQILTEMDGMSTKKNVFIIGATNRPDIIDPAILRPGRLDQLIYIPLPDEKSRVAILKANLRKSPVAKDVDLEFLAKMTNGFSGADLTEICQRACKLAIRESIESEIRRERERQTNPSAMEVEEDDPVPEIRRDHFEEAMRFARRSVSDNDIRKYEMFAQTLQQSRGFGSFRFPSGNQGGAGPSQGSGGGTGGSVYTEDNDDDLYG
RBBP9 inhibitor: inhibitors of human serine hydrolase RBBP9; O75884; recombinant RBBP9, FP-Rh probe fluorescence polarization; inhibition, % at 7.94 µM; 0.2% of 220,000 active; AID 1515;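 active = inhibition above the campaign mean of all tested compounds plus 3 SD, cut at about 14% in these data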;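 also: plate controls were DMSO wells with RBBP9 for no effect and wells lacking RBBP9 protein for full effect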
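Test system: recombinant human RBBP9; Timing: 30 min then 45 min, 25 °C; Detection: fluorescence polarization; Control set: RBBP9 with DMSO as uninhibited control, no-protein wells as full inhibition; Compound dosing: one concentration, 7.94 µM nominal, 0.794% DMSO; Probe or stimulus: FP-Rh activity-based probe, 375 nM before mixing.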
PfM18AAP inh: PfM18AAP enzyme inhibition | inhibition, % at 7.35 µM | 1.2% of 290,000 active | AID 1822 | recombinant PfM18AAP, H-Glu-NHMec fluorogenic cleavage;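 active = inhibition above the campaign mean inhibition over all tested compounds plus 3 SD, cut at about 28% in these data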;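 also: 0% = plate median of test compound wells and 100% = 2 mM ZnCl2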
zVAD death inh: blocks zVAD induced death of L929 cells; L929 zVAD necroptosis rescue, ATP luminescence, 24 h; with zVAD 60 µM; viability rescue, % at 10 µM; 0.38% of 220,000 active;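 active = activation, scaled between plate controls, above about 75%, limit read from the data; inactive = activation under that limit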;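 also: 0% = zVAD with DMSO and 100% = DMSO alone without zVAD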
zVAD necrop conf: confirmed blocker of zVAD induced death in L929 cells | activation (protection from necroptosis), % at 10 µM | shares compounds with zVAD death inh | 16% of 760 active | L929 zVAD-induced necroptosis rescue, ATP luminescence, 24 h | AID 463117;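 active = mean protection from necroptosis of at least 50% over duplicate tests; inactive = mean protection below 50%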;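 also: 0% = cells with zVAD alone and 100% = vehicle cells without zVAD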
The depositor's hits bear a star; . = no result given; ! = not confirmed by another sample. In the library only some 2.7% were active in any assay of this set; here they are far more common.

SMILES	Wee1 stabilizer	TNF death inh	p97 ATPase inh	RBBP9 inhibitor	PfM18AAP inh	zVAD death inh	zVAD necrop conf
COc1cc(/C=N/Nc2nc3ccccc3[nH]2)cc(Br)c1OCC(=O)N(C)C	-2	64*	7	-5	7	75*	60*
CC(C)C(=O)NNc1nc2ccccc2s1	6	-3	0	-9	11	0	.
CCC(C)C(NC(N)=O)C(=O)Nc1ccc(C(=O)OC)cc1 (centres undefined)	-2	1	0	3	-3	78*	4
COc1ccc(C2CC(=O)N3CN(c4ccc(C)c(Cl)c4)CSC3=C2C#N)cc1 (centres undefined)	-1	-1	-8	-4	17	0	.
O=C(O)c1cc([N+](=O)[O-])c(NCCC2=CCCCC2)c([N+](=O)[O-])c1	0	1	-7	-11	17	-1	.
COc1ccc(C(=S)N2CCCCCC2)cc1	-3	4	2	3	4	0	.
COc1cc(/C=N/Nc2nc3ccccc3[nH]2)ccc1O	0	36	7	7	11	79*	47
Cc1cc(C(=O)COC(=O)c2ccc(O)cc2)c(C)n1Cc1ccco1	5	-2	1	-4	1	75*	2
Nc1ccc(CN2CCOCC2)cc1	7	0	3	-9	0	3	.
O=S(=O)(Nc1cccc2ncccc12)c1cccs1	1	5	6	-10	1	79*	40
N#Cc1cc(N)ccc1Sc1ccc(Cl)cc1	-2	-5	0	-5	-6	0	.
CCOc1ccc2nc(NC(=O)C3CCN(S(=O)(=O)c4cnc[nH]4)CC3)sc2c1	0	0	2	-9	-5	83*	10
O=C(Nc1ccc(Cl)c(Cl)c1)c1cccc(S(=O)(=O)NCc2cccnc2)c1	1	-5	2	-21	1	77*	2
C=C1C(=O)O[C@@H]2[C@H]1[C@@H](OC(=O)/C(C)=C/C)C/C(C)=C\C(=O)/C=C(\C)[C@@H]2O	.	2	.	.	.	84*	5
Cc1ncsc1C(=O)Nc1nc2c(s1)CCCC2	3	-6	-18	-3	2	0	.
CC1(C)Cc2c(cnn2-c2cccc(F)c2)C(NC(=O)C2CCOCC2)C1 (centres undefined)	.	.	.	.	1	.	.
CC(C)(C)c1nc(NC(=O)Nc2ccccc2)sc1Br	3	-1	3	-19	-2	83*	3
COc1ccc(OC)c(CNS(=O)(=O)c2cc(CN3C(=O)c4cccnc4C3=O)ccc2OC)c1	.	.	.	.	1	.	.
N=c1nc(N)nc2n1NC(c1ccc(F)cc1)=CS2	1	20	3	-1	2	81*	40
CCNCCC(=O)N1c2ccccc2Sc2ccc(C(F)(F)F)cc21	.	.	.	.	-3	.	.
COc1ccc(C(=O)/C(=C\c2ccco2)N2C=CC=CC2=C(C#N)C#N)cc1	7	11	5	6	-28	97*	28
Cc1cc([N+](=O)[O-])nn1CC(=O)N1c2ccccc2CC1C (centres undefined)	-2	3	4	-7	1	0	.
Cc1ccc(N=Nc2c(N)[nH]n3c(=O)cc(C)nc23)cc1	-2	2	4	8	31*	76*	0
O=c1nc2cccc3c2=c(/c1=C(\O)c1ccccc1)c1ccccc1c3=O	-2	3	4	-5	-4	80*	0
CN(c1cccc(NC(=O)c2ccc(C(C)(C)C)cc2)c1)S(C)(=O)=O	2	-2	-3	-8	-5	77*	36
SMILES	Wee1 stabilizer	TNF death inh	p97 ATPase inh	RBBP9 inhibitor	PfM18AAP inh	zVAD death inh	zVAD necrop conf
Cc1[nH]c2c(ccc3cccnc32)c1C	-1	12	8	-6	0	78*	10
O=C(O)c1cc(O)ccc1NC(=O)c1cccc2ccccc12	0	1	14	-4	-1	1	.
O=C(Nc1nnc(SCc2ccccn2)s1)C1CC(=O)N(c2ccc(F)cc2)C1 (centres undefined)	.	.	.	.	5	.	.
NC(=O)COc1cccc2cccnc12	4	0	1	4	-7	1	.
COc1ccc(NC(=O)C2CCCN(S(=O)(=O)c3ccc(Cl)cc3)C2)cc1OC (centres undefined)	.	.	.	.	2	.	.
O=C(NCCN1CCN(C(=O)c2ccc([N+](=O)[O-])cc2)CC1)C(=O)Nc1ccc(F)cc1	.	.	.	.	1	.	.
Cc1ccc(NC(=O)CN2C(=O)S/C(=C/c3ccc(O)c([N+](=O)[O-])c3)C2=O)cc1C	-3	2	10	5	0	86*	2
Cc1c(Cl)cccc1NC(=O)Nc1cc(C(C)(C)C)nn1C	-4	10	4	-2	3	81*	31
CC(C)C[C@H](NC(=O)c1[nH]cnc1C(=O)N[C@@H](Cc1ccccc1)C(=O)OCc1ccccc1)C(=O)OCc1ccccc1	.	.	.	.	-2	.	.
N#C/C(=C\C=C\c1ccccc1[N+](=O)[O-])C(=O)NC1CCCCC1	0	-2	3	3	-11	75*	0
CCN(CC)CCNC(=O)c1ccc(NC(=O)C2CCN(c3ncnc4sc(C)c(C)c34)CC2)cc1	.	.	.	.	-2	.	.
CC(C)c1nc(SCC(=O)NCC2CCCO2)c2c(=O)n(C)c(=O)n(C)c2n1 (centres undefined)	.	.	.	.	-2	.	.
COc1ccc(Nc2nnc(C)c3ccccc23)cc1C(N)=O	-2	0	5	-3	2	3	.
COc1ccccc1OC(=O)c1cc2ccccc2oc1=O	.	.	.	.	6	.	.
Nc1[nH]nc2nc(N3CCOCC3)nc(-c3ccccc3)c12	5	0	2	2	3	92*	39
CCOc1ccc(/C=N/Nc2ccccn2)cc1	7	12	-6	-10	6	78*	4
Cc1cc(NC(=O)Nc2ccc(F)c(Cl)c2)no1	2	1	-1	-10	5	0	.
Cc1ccc(OCc2cnc(Cl)s2)c(C)c1	4	0	-1	-5	-3	1	.
Cc1nn(C)cc1S(=O)(=O)Nc1ccc(C(F)(F)F)cc1	.	.	.	.	7	.	.
CN1CCN(c2ccc(-c3ccnn3C(=O)Nc3ccccc3)cc2)CC1	9	9	1	7	0	84*	29
O=c1oc2ccccc2nc1/C=C(O)/C=C\c1ccccc1	1	10	-1	-6	21	78*	3
COc1ccc(-c2cc(C(=O)O)nc3ccc4ccccc4c23)cc1OC	-3	0	12	0	2	5	.
Cc1nc2nc(SCC(=O)c3ccc([N+](=O)[O-])cc3)[nH]c2cc1Br	1	0	8	7	-2	90*	1
Cc1ccccc1OCC(=O)Nc1ccc(Cc2ccncc2)cc1	-1	3	2	-3	-1	79*	13
C=CCN1C(=O)/C(=C2/Sc3ccccc3N2CC)SC1=S	.	.	.	.	3	.	.
